≈ marks a conversion by molar mass, not a printed value.

We go through eight compounds from ChEMBL document CHEMBL1128719, “The synthesis, structure-activity, and structure-side effect relationships of a series of 8-alkoxy- and 5-amino-8-alkoxyquinolone antibacterial agents” (J Med Chem, 1995).

The subject of one data set is Bacteroides fragilis. Nature of the data set: In vitro antibacterial activity against Bacteroides fragilis BFA. In kind it is functional. In short, it runs like this: (§1)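 Microtitration (microdilution) MIC determination in μg/mL against a panel of Gram-positive, Gram-negative and anaerobic organisms. Values come from duplicate or triplicate experiments and are stated accurate to ±50%.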

The test system of data set [1] is Peptoniphilus asaccharolyticus. Briefly: In vitro antibacterial activity was tested for Pepto asac PA 3-1. In kind it is functional. The method, boiled down:
as §1

For data set [2], the species on record is Mus musculus. Briefly: (§2) Phototoxic skin reaction in depilated female CD-1 mice. The class given is toxicity, organism-based. Particulars: in vivo. In short, it runs like this: (§3)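 Female CD-1 mice, depilated, given a single oral or subcutaneous dose. UVA (320–400 nm) exposure for 3 h, starting 1 h post-dose. Initial doses were 30, 100 and 300 mg/kg. PTD50 (dose giving phototoxic skin reaction in 50% of mice) derived by probit method. First day of positive reaction and no-effect dose taken from raw data.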

The next data set concerns Clostridium perfringens. Briefly: In vitro antibacterial activity against Clostridium perfringens CP 3-1. In kind it is functional.
The next data set deals with Cutibacterium acnes. Nature of the data set: In vitro antibacterial activity was tested for Propion acnes PA5-1. The class given is functional. The method, boiled down: as §1
The subject of data set [3] is Clostridioides difficile. Nature of the data set: (§4) In vitro antibacterial activity was tested for Clostridium diff CD1-1. In kind it is functional.
The subject of data set [4] is V79. Briefly: (§5) Clonogenic cytotoxicity against Chinese hamster V-79 cells. In kind it is functional, cell-based. Conditions: Cricetulus griseus. In short, it runs like this:
(§6)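 Chinese hamster V-79 cells grown overnight, then exposed to drug 3 h at 37 °C; drug medium replaced with fresh medium, cells incubated 5 days and scored for colony formation. IC50 (μg/mL) taken as concentration inhibiting colony formation by 50% versus control.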

For data set [5], the species on record is Mus musculus. Briefly: phototoxic skin reaction in depilated female CD-1 mice. The class given is functional. The method, boiled down: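 Depilated female CD-1 mice given a single oral or subcutaneous dose; UVA (320–400 nm) exposure for 3 h starting 1 h post-dose. Initial doses 30, 100 and 300 mg/kg. PTD50 (dose giving phototoxic skin reaction in 50% of mice) calculated by probit method; first day of positive reaction and no-effect dose also taken from raw data.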

Data set [6] deals with V79. The data set is described as §5. Conditions: Cricetulus griseus. In kind it is functional. In short, it runs like this:
as §6

For data set [7], the system named is Escherichia coli. Briefly: In vitro antibacterial activity was tested for Escherichia coli Vogel. The class given is functional. In short, it runs like this: as §1
The subject of data set [8] is Staphylococcus aureus. Nature of the data set: In vitro antibacterial activity was tested for Staphylococcus aureus H228. In kind it is functional. In short, it runs like this:
as §1

For the next data set, the system named is Streptococcus pyogenes. Briefly: In vitro antibacterial activity was tested for Streptococcus pyogenes C203. In kind it is functional. In short, it runs like this:
as §1

The subject of data set [9] is Staphylococcus aureus. Briefly: In vitro antibacterial activity was tested for Staphylococcus aureus UC-76. In kind it is functional. In short, it runs like this: as §1
For another data set, the system named is Providencia rettgeri. Briefly: In vitro antibacterial activity was tested for Providencia rettgeri H1771. In kind it is functional. In short, it runs like this:
as §1

In the next data set the test system is Klebsiella pneumoniae. Nature of the data set: In vitro antibacterial activity was tested for Klebsiella pneumoniae MGH-2. In kind it is functional. The method, boiled down: as §1
The next data set has as its system Pseudomonas aeruginosa. Nature of the data set: In vitro antibacterial activity was tested for Pseudomonas aeruginosa UI-18. In kind it is functional. The method, boiled down:
as §1

In data set [10] the test system is Escherichia coli. Nature of the data set: In vitro antibacterial activity was tested for Escherichia coli H560. In kind it is functional. In short, it runs like this: as §1
Data set [11] is filed under the species Mus musculus. The description is as §2. The class given is functional. In short, it runs like this:
as §3

In a further data set the test system is Enterococcus faecalis. Nature of the data set: In vitro antibacterial activity was tested for Streptococcus faecalis MGH-2. The class given is functional. In short, it runs like this: as §1
The test system of a further data set is Streptococcus pneumoniae. Briefly: In vitro antibacterial activity was tested for Streptococcus pneumoniae SV-1. In kind it is functional. The method, boiled down: as §1
Data set [12] deals with Clostridioides difficile. The data set is described as §4. In kind it is functional. The method, boiled down:
as §1
The source holds these as a separate data set.

The test system of the next data set is Enterobacter cloacae. Nature of the data set: In vitro antibacterial activity was tested for Enterobacter cloacae HA2646. The class given is functional.

One may read the IC50 as the concentration at which inhibition is half-maximal. Low readings indicate higher potency, high ones lower potency. As to `C[C@@H]1CN(c2cc3c(cc2F)c(=O)c(C(=O)O)cn3C2CC2)C[C@H](C)N1`, the MIC against Bacteroides fragilis was found to be 1.6 µg/mL (≈ 4.45 µM); in data set [1], 0.4 µg/mL (≈ 1.11 µM); against Clostridium perfringens it was 0.2 µg/mL (≈ 0.556 µM); with Cutibacterium acnes, 0.8 µg/mL (≈ 2.23 µM); with Clostridioides difficile [3] it was 6.3 µg/mL (≈ 17.5 µM). Besides, the PTD50 in the data set listed under Mus musculus [2] is listed as under 100 mg. Further, the IC50 with V79 [4] was over 500 µg/mL.
For the compound `NC1CCN(c2nc3c(cc2F)c(=O)c(C(=O)O)cn3C2CC2)C1` (centres undefined), the MIC worked out at 1.6 µg/mL (≈ 4.81 µM) with Bacteroides fragilis; 0.8 µg/mL (≈ 2.41 µM) in [1]; 0.1 µg/mL (≈ 0.301 µM) with Clostridium perfringens; 0.2 µg/mL (≈ 0.602 µM) against Cutibacterium acnes; 98 µg/mL (≈ 295 µM) against V79 [6]; 6.3 µg/mL (≈ 19 µM) against Clostridioides difficile [3]. The compound further came in with a PTD50 in the data set filed under Mus musculus [2] of over 100 mg. In addition, the Photoxic reaction in the data set listed under Mus musculus [5] is given as 100 mg.
Turning to `NC1CCN(c2c(F)cc3c(=O)c(C(=O)O)cn(C4CC4)c3c2F)C1` (centres undefined), the MIC turned out to be 0.013 µg/mL (≈ 0.0372 µM) in the data set on Escherichia coli [7]; 0.05 µg/mL (≈ 0.143 µM) with Staphylococcus aureus [8]; 0.2 µg/mL (≈ 0.573 µM) against Bacteroides fragilis; 0.4 µg/mL (≈ 1.15 µM) in data set [1]; 0.05 µg/mL (≈ 0.143 µM) with Streptococcus pyogenes; 0.05 µg/mL (≈ 0.143 µM) in the data set with Clostridium perfringens. Besides, the MIC against Staphylococcus aureus [9] was determined as 0.025 µg/mL (≈ 0.0716 µM); in the data set with Cutibacterium acnes, 0.2 µg/mL (≈ 0.573 µM); with Providencia rettgeri, 0.05 µg/mL (≈ 0.143 µM); in the data set with Klebsiella pneumoniae it was 0.025 µg/mL (≈ 0.0716 µM); in the data set with Pseudomonas aeruginosa, 0.1 µg/mL (≈ 0.286 µM); in the data set with Escherichia coli [10], 0.006 µg/mL (≈ 0.0172 µM). In addition, the MIC in the data set with Enterococcus faecalis was found to be 0.05 µg/mL (≈ 0.143 µM); with Streptococcus pneumoniae, 0.05 µg/mL (≈ 0.143 µM); in the data set on Clostridioides difficile [12] it was 0.4 µg/mL (≈ 1.15 µM); in the data set with Enterobacter cloacae, 0.025 µg/mL (≈ 0.0716 µM). The compound further came in with a PTD50 in the data set listed under Mus musculus [2] of 7.5 mg. This compound yielded a No effect dose in the data set listed under Mus musculus [11] of 3 mg.
With `NCC1CCCN(c2c(F)cc3c(=O)c(C(=O)O)cn(C4CC4)c3c2F)C1` (centres undefined), the MIC in the data set with Escherichia coli [7] came to 0.05 µg/mL (≈ 0.132 µM); against Staphylococcus aureus [8] it was 0.1 µg/mL (≈ 0.265 µM); against Bacteroides fragilis, 1.6 µg/mL (≈ 4.24 µM); in [1], 0.4 µg/mL (≈ 1.06 µM); against Streptococcus pyogenes it was 0.013 µg/mL (≈ 0.0344 µM); in the data set with Clostridium perfringens it was 0.2 µg/mL (≈ 0.53 µM). The MIC against Staphylococcus aureus [9] came to 0.2 µg/mL (≈ 0.53 µM); in the data set on Cutibacterium acnes it was 0.8 µg/mL (≈ 2.12 µM); in the data set with Providencia rettgeri it was 0.2 µg/mL (≈ 0.53 µM); with Klebsiella pneumoniae it was 0.2 µg/mL (≈ 0.53 µM); in the data set with Pseudomonas aeruginosa, 0.4 µg/mL (≈ 1.06 µM); in the data set with Escherichia coli [10], 0.05 µg/mL (≈ 0.132 µM). The MIC against Enterococcus faecalis is 0.05 µg/mL (≈ 0.132 µM); against Streptococcus pneumoniae, 0.013 µg/mL (≈ 0.0344 µM); against Clostridioides difficile [3] it was 0.8 µg/mL (≈ 2.12 µM); with Enterobacter cloacae, 0.05 µg/mL (≈ 0.132 µM). In addition, the IC50 in the data set with V79 [4] came out at 43 µg/mL (≈ 114 µM).
For the compound `COc1c(N2CCCC(CN)C2)c(F)cc2c(=O)c(C(=O)O)cn(C3CC3)c12` (centres undefined), the MIC against Escherichia coli [7] came out at 0.2 µg/mL (≈ 0.514 µM); in the data set with Staphylococcus aureus [8], 0.05 µg/mL (≈ 0.128 µM); against Streptococcus pyogenes, 0.006 µg/mL (≈ 0.0154 µM); against Staphylococcus aureus [9], 0.006 µg/mL (≈ 0.0154 µM); against Providencia rettgeri it was 0.8 µg/mL (≈ 2.05 µM); in the data set with Klebsiella pneumoniae, 0.4 µg/mL (≈ 1.03 µM). For the same compound, the MIC with Pseudomonas aeruginosa is 3.1 µg/mL (≈ 7.96 µM); in the data set with Escherichia coli [10] it was 0.1 µg/mL (≈ 0.257 µM); against Enterococcus faecalis, 0.05 µg/mL (≈ 0.128 µM); in the data set on Streptococcus pneumoniae, 0.006 µg/mL (≈ 0.0154 µM); with V79 [6], 22 µg/mL (≈ 56.5 µM); against Enterobacter cloacae it was 0.2 µg/mL (≈ 0.514 µM).
Regarding `COc1c(N2CCNC(C)C2)c(F)cc2c(=O)c(C(=O)O)cn(C3CC3)c12` (centres undefined) [GATIFLOXACIN], the MIC is 0.05 µg/mL (≈ 0.133 µM) in the data set on Escherichia coli [7]; 0.2 µg/mL (≈ 0.533 µM) with Staphylococcus aureus [8]; 0.4 µg/mL (≈ 1.07 µM) with Bacteroides fragilis; 0.8 µg/mL (≈ 2.13 µM) in data set [1]; 0.1 µg/mL (≈ 0.266 µM) against Streptococcus pyogenes; 0.4 µg/mL (≈ 1.07 µM) in the data set on Clostridium perfringens. The MIC against Staphylococcus aureus [9] was 0.05 µg/mL (≈ 0.133 µM); in the data set on Cutibacterium acnes it was 0.4 µg/mL (≈ 1.07 µM); in the data set on Providencia rettgeri, 0.2 µg/mL (≈ 0.533 µM); in the data set with Klebsiella pneumoniae, 0.1 µg/mL (≈ 0.266 µM); against Pseudomonas aeruginosa it was 0.8 µg/mL (≈ 2.13 µM); against Escherichia coli [10], 0.05 µg/mL (≈ 0.133 µM). For the same compound, the MIC was determined as 0.2 µg/mL (≈ 0.533 µM) with Enterococcus faecalis, 0.1 µg/mL (≈ 0.266 µM) in the data set with Streptococcus pneumoniae, 1.6 µg/mL (≈ 4.26 µM) with Clostridioides difficile [3] and 0.05 µg/mL (≈ 0.133 µM) in the data set on Enterobacter cloacae. The same compound had an IC50 in the data set with V79 [4] of 85 µg/mL (≈ 226 µM).
On to `NCC1CCCN(c2cc3c(cc2F)c(=O)c(C(=O)O)cn3C2CC2)C1` (centres undefined), for which the MIC against Escherichia coli [7] was found to be 0.4 µg/mL (≈ 1.11 µM); with Staphylococcus aureus [8] it was 0.8 µg/mL (≈ 2.23 µM); in the data set on Streptococcus pyogenes, 0.05 µg/mL (≈ 0.139 µM); in the data set with Staphylococcus aureus [9] it was 0.1 µg/mL (≈ 0.278 µM); against Providencia rettgeri it was 1.6 µg/mL (≈ 4.45 µM); against Klebsiella pneumoniae, 0.8 µg/mL (≈ 2.23 µM). The MIC against Pseudomonas aeruginosa came out at 3.1 µg/mL (≈ 8.63 µM); in the data set on Escherichia coli [10], 0.4 µg/mL (≈ 1.11 µM); with Enterococcus faecalis it was 0.2 µg/mL (≈ 0.556 µM); against Streptococcus pneumoniae it was 0.1 µg/mL (≈ 0.278 µM); against Enterobacter cloacae it was 0.4 µg/mL (≈ 1.11 µM). This compound also showed an IC50 in the data set on V79 [4] of 220 µg/mL (≈ 612 µM).
Regarding `C[C@@H]1CN(c2c(F)c(N)c3c(=O)c(C(=O)O)cn(C4CC4)c3c2F)C[C@H](C)N1` [SPARFLOXACIN], the MIC amounted to 1.6 µg/mL (≈ 4.08 µM) against Bacteroides fragilis; 0.4 µg/mL (≈ 1.02 µM) in data set [1]; 0.2 µg/mL (≈ 0.51 µM) in the data set on Clostridium perfringens; 0.4 µg/mL (≈ 1.02 µM) against Cutibacterium acnes; 6.3 µg/mL (≈ 16.1 µM) in the data set with Clostridioides difficile [3]. In the data set listed under Mus musculus [2], the PTD50 turned out to be 28 mg. In the data set listed under Mus musculus [11], this compound yielded a No effect dose of 18 mg. This compound also registered an IC50 with V79 [4] of 370 µg/mL (≈ 943 µM).
